This is an account of results in publication PMC7496803 (Chemistry (Weinheim an Der Bergstrasse, Germany), 2020).

The test system of one data set is PC-3 cells. Nature of the data set: Phototoxicity, resazurin cell viability assay after 525 nm irradiation. The format is cell-based. For orientation: Alamar Blue is a resazurin reagent that responds to reducing activity.
A further data set deals with HeLa cells. Put plainly: Phototoxicity, resazurin cell viability assay after 525 nm irradiation. Format: cell-based. Summed up:
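HeLa, 2×10^4 per well in DMEM (2.5 % FBS), 21 h before dosing. Turn-off or turn-on peptide photosensitizers in water/12.5 % MeCN, 4.00–0.03 μm final, triplicate, 2 h. Irradiated at 525 nm by LED array, 69.4±0.6 W m−2 for 160 s, then 18 h. Resazurin fluorescence viability; IC50 by four-parameter variable-slope log(inhibitor)–response fit; untreated and vehicle controls; ≥2 independent experiments.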

The conditions of data set [1]: in MeOH; cited from earlier work.

For the compound `CCCCCCCCCCCCCCCC(=O)NCCCC[C@H](NC(=O)[C@H](CSCC(=O)NCc1cn(CCOc2ccc(C3=C4C(C)=C(I)C(C)=[N+]4[B-](F)(F)n4c(C)c(I)c(C)c43)cc2)nn1)NC(=O)c1ccc(-c2nnc(C)c3c2CCC(O)CCC3)cc1)C(=O)N[C@@H](CCCNC(=N)N)C(=O)N[C@@H](CCCNC(=N)N)C(=O)N[C@@H](CCCNC(=N)N)C(=O)N[C@@H](CCCNC(=N)N)C(N)=O` (stereo partly shown) [6ON, [TCO:Tz]‐C(2I‐BODIPY)‐K(PA)RRRR‐CONH2], the “OFF/ON ratio (IC50 6OFF / IC50 6ON)” value in the data set with PC-3 cells was found to be 3.3 fold. Further, the “phototoxicity variation turn-off/turn-on (IC50 6OFF / IC50 6ON)” value with HeLa cells was determined as 3.8 fold.
Regarding Erythrosine B, the “Φ Δ of the reference photosensitizers” value in data set [1] was 0.6.
As to `O=C([O-])c1c(Cl)c(Cl)c(Cl)c(Cl)c1-c1c2cc(I)c(=O)c(I)c-2oc2c(I)c([O-])c(I)cc12.[Na+].[Na+]` [rose bengal], the “Φ Δ of the reference photosensitizers” value in data set [1] is on record as 0.76.
